Laboratory results published in ChEMBL document CHEMBL1123505, “Synthesis, structure, and antitumor activity of N-salicyloyl-N'-(2-furylthiocarbonyl)hydrazine and its copper(II) complex” (1986).

Assays:
Assay type in all cases: functional
Mus musculus [1] = experiment: Antitumor activity expressed as mean life span of nonsurvivors in days (T/C) was tested against fibrosarcoma at the dosage of 25 mg/kg (ip); 40/28
Outline: (§1)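 On day 3 after transplantation they received a single ip or sc dose of compound freshly suspended in 0.89% saline. Saline-injected controls were used, with 5–10 mice per group. Mean life span of treated nonsurvivors is shown against untreated controls, excluding mice surviving ≥6 months.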

Mus musculus [2] = experiment: Antitumor activity expressed as the no. of mice surviving >6 months was tested against fibrosarcoma at the dosage of 10 mg/kg (ip)
Outline: (§2)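 Fibrosarcoma was established by sc inoculation of 4 × 10⁶ cells in mice. On day 3 they received a single ip or sc injection of compound freshly suspended in 0.89% saline, with 5–10 mice per group. The count is of mice surviving 6 months or more after treatment, scored as tumor-free, with the percentage of the group also given.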

Mus musculus [3] = experiment: Antitumor activity expressed as %T/C was tested against fibrosarcoma at the dosage of 10 mg/Kg (sc)
Outline: (§3)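 Fibrosarcoma: 4 × 10⁶ cells were given sc to C₃H/He mice, 25–30 g. A single ip or sc dose in 0.89% saline followed on day three, with saline-injected controls. Mean life span of nonsurvivors excludes mice surviving 6 months or more, which were counted as tumour-free. T/C% is treated mean survival, excluding tumour-free survivors, divided by untreated mean life span ×100.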

Mus musculus [4] = experiment: Antitumor activity expressed as %T/C was tested against fibrosarcoma at the dosage of 10 mg/Kg (ip); outline: as §3
Mus musculus [5] = experiment: Antitumor activity expressed as the no. of mice surviving >6 months was tested against fibrosarcoma at the dosage of 25 mg/kg (sc); outline: as §2
Mus musculus [6] = experiment: Antitumor activity expressed as mean life span of nonsurvivors in days (T/C) was tested against Dalton's lymphoma at the dosage of 10 mg/kg (ip); 33/21
Mus musculus [7] = experiment: Antitumor activity expressed as %T/C was tested against Dalton's lymphoma at the dosage of 2 mg/Kg (ip)
Outline: (§4)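 Dalton's lymphoma: 2 × 10⁷ ascites cells were given ip to DbA mice, 18–20 g. A single ip dose in 0.89% saline followed on day two, with saline-injected controls. Mean life span was calculated excluding mice that survived 6 months or more. T/C% is the mean survival of treated mice, excluding tumour-free survivors, divided by the mean life span of untreated mice ×100.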

Mus musculus [8] = experiment: Antitumor activity expressed as the no. of mice surviving >6 months was tested against fibrosarcoma at the dosage of 50 mg/kg (ip); outline: as §2
Mus musculus [9] = experiment: Antitumor activity expressed as %T/C was tested against fibrosarcoma at the dosage of 25 mg/Kg (ip); outline: as §3
Mus musculus [10] = experiment: Antitumor activity expressed as mean life span of nonsurvivors in days (T/C) was tested against fibrosarcoma at the dosage of 50 mg/kg (ip); 45/27; outline: as §1
Mus musculus [11] = experiment: Antitumor activity against Dalton's lymphoma infected mice at the dosage of 25 mg/kg (ip) and expressed as no. of mice injected; T/C= 5/5
Mus musculus [12] = experiment: Antitumor activity expressed as average body weight change was tested against fibrosarcoma at the dosage of 5 mg/kg (sc)
Outline: (§5)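 Fibrosarcoma-bearing C₃H/He mice (4 × 10⁶ cells sc) received a single ip or sc dose in 0.89% saline on day three after transplant; controls received saline. The day of injection was taken as day zero. Mice were weighed on alternate days up to 4 weeks. Values are average % weight change from the day of treatment to day 21.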

Mus musculus [13] = experiment: Antitumor activity expressed as average body weight change was tested against fibrosarcoma at the dosage of 50 mg/kg (Ip); outline: as §5
Mus musculus [14] = experiment: Antitumor activity against fibrosarcoma infected mice at the dosage of 25 mg/kg (ip) and expressed as no. of mice injected; T/C= 10/10
Mus musculus [15] = experiment: Antitumor activity against Dalton's lymphoma infected mice at the dosage of 2 mg/kg (ip) and expressed as no. of mice injected; T/C= 5/5
Mus musculus [16] = experiment: Antitumor activity against fibrosarcoma infected mice at the dosage of 10 mg/kg (sc) and expressed as no. of mice injected; T/C= 8/7
Mus musculus [17] = experiment: Antitumor activity expressed as the no. of mice surviving >6 months was tested against fibrosarcoma at the dosage of 5 mg/kg (ip); outline: as §2
Mus musculus [18] = experiment: Antitumor activity against fibrosarcoma infected mice at the dosage of 10 mg/kg (ip) and expressed as no. of mice injected; T/C= 6/6
Mus musculus [19] = experiment: Antitumor activity against Dalton's lymphoma infected mice at the dosage of 10 mg/kg (ip) and expressed as no. of mice injected; T/C= 5/5
Mus musculus [20] = experiment: Antitumor activity expressed as %T/C was tested against fibrosarcoma at the dosage of 5 mg/Kg (sc); outline: as §3
Mus musculus [21] = experiment: Antitumor activity expressed as the no. of mice surviving >6 months was tested against fibrosarcoma at the dosage of 25 mg/kg (ip); outline: as §2
Mus musculus [22] = experiment: Antitumor activity against fibrosarcoma infected mice at the dosage of 25 mg/kg (sc) and expressed as no. of mice injected; T/C= 8/9
Mus musculus [23] = experiment: Antitumor activity expressed as mean life span of nonsurvivors in days (T/C) was tested against fibrosarcoma at the dosage of 25 mg/kg (sc); 41/26; outline: as §1
Mus musculus [24] = experiment: Antitumor activity expressed as mean life span of nonsurvivors in days (T/C) was tested against fibrosarcoma at the dosage of 10 mg/kg (ip); 38/26; outline: as §1
Mus musculus [25] = experiment: Antitumor activity against fibrosarcoma infected mice at the dosage of 50 mg/kg (ip) and expressed as no. of mice injected; T/C= 8/8
Mus musculus [26] = experiment: Antitumor activity expressed as average body weight change was tested against fibrosarcoma at the dosage of 5 mg/kg (Ip); outline: as §5
Mus musculus [27] = experiment: Antitumor activity expressed as average body weight change was tested against fibrosarcoma at the dosage of 25 mg/kg (Ip); outline: as §5
Mus musculus [28] = experiment: Antitumor activity expressed as %T/C was tested against Dalton's lymphoma at the dosage of 25 mg/Kg (ip); outline: as §4
Mus musculus [29] = experiment: Antitumor activity expressed as average body weight change was tested against fibrosarcoma at the dosage of 25 mg/kg (sc); outline: as §5
Mus musculus [30] = experiment: Antitumor activity expressed as mean life span of nonsurvivors in days (T/C) was tested against fibrosarcoma at the dosage of 10 mg/kg (sc); 37/27; outline: as §1
Mus musculus [31] = experiment: Antitumor activity expressed as %T/C was tested against Dalton's lymphoma at the dosage of 10 mg/Kg (ip); outline: as §4
Mus musculus [32] = experiment: Antitumor activity expressed as mean life span of nonsurvivors in days (T/C) was tested against fibrosarcoma at the dosage of 5 mg/kg (ip); 41/27; outline: as §1
Mus musculus [33] = experiment: Antitumor activity against fibrosarcoma infected mice at the dosage of 5 mg/kg (ip) and expressed as no. of mice injected; T/C= 8/6
Mus musculus [34] = experiment: Antitumor activity expressed as mean life span of nonsurvivors in days (T/C) was tested against Dalton's lymphoma at the dosage of 2 mg/kg (ip); 27/21
Mus musculus [35] = experiment: Antitumor activity expressed as %T/C was tested against fibrosarcoma at the dosage of 5 mg/Kg (ip); outline: as §3
Mus musculus [36] = experiment: Antitumor activity expressed as mean life span of nonsurvivors in days (T/C) was tested against Dalton's lymphoma at the dosage of 25 mg/kg (ip); 41/21
Mus musculus [37] = experiment: Antitumor activity expressed as mean life span of nonsurvivors in days (T/C) was tested against fibrosarcoma at the dosage of 5 mg/kg (sc); 36/26; outline: as §1
Mus musculus [38] = experiment: Antitumor activity expressed as %T/C was tested against fibrosarcoma at the dosage of 25 mg/Kg (sc); outline: as §3
Mus musculus [39] = experiment: Antitumor activity expressed as %T/C was tested against fibrosarcoma at the dosage of 50 mg/Kg (ip); outline: as §3
Mus musculus [40] = experiment: Antitumor activity expressed as average body weight change was tested against fibrosarcoma at the dosage of 10 mg/kg (sc); outline: as §5
Mus musculus [41] = experiment: Antitumor activity against fibrosarcoma infected mice at the dosage of 5 mg/kg (sc) and expressed as no. of mice injected; T/C= 7/7
Mus musculus [42] = experiment: Antitumor activity expressed as average body weight change was tested against fibrosarcoma at the dosage of 10 mg/kg (Ip); outline: as §5

With O=C(NN=C(S)c1ccco1)c1ccccc1O the T/C (Mus musculus [1]) was 40 days, the “No. of mice surviving >6 months” value (Mus musculus [2]) was 3 and the T/C (Mus musculus [3]) was 137%. For the same compound, the T/C (Mus musculus [4]) was 146%, the “No. of mice surviving >6 months” value (Mus musculus [5]) was 6 and the T/C (Mus musculus [6]) was 33 days. The T/C (Mus musculus [7]) was 128%, the “No. of mice surviving >6 months” value (Mus musculus [8]) was 6 and the T/C (Mus musculus [9]) was 143%. For the same compound, the T/C (Mus musculus [10]) was 45 days, the T/C (Mus musculus [11]) was 5 and the “Average body weight change” value (Mus musculus [12]) was 11.62%. For the same compound, the “Average body weight change” value (Mus musculus [13]) was 2.65%, the T/C (Mus musculus [14]) was 10 and the T/C (Mus musculus [15]) was 5. The T/C (Mus musculus [16]) was 8, the “No. of mice surviving >6 months” value (Mus musculus [17]) was 4 and the T/C (Mus musculus [18]) was 6. The T/C (Mus musculus [19]) was 5, the T/C (Mus musculus [20]) was 139% and the “No. of mice surviving >6 months” value (Mus musculus [21]) was 5. For the same compound, the T/C (Mus musculus [22]) was 8, the T/C (Mus musculus [23]) was 41 days and the T/C (Mus musculus [24]) was 38 days. For the same compound, the T/C (Mus musculus [25]) was 8, the “Average body weight change” value (Mus musculus [26]) was 15.1% and the “Average body weight change” value (Mus musculus [27]) was 7.88%. For the same compound, the T/C (Mus musculus [28]) was 195%, the “Average body weight change” value (Mus musculus [29]) was 9.96% and the T/C (Mus musculus [30]) was 37 days. For the same compound, the T/C (Mus musculus [31]) was 157%, the T/C (Mus musculus [32]) was 41 days and the T/C (Mus musculus [33]) was 8. For the same compound, the T/C (Mus musculus [34]) was 27 days, the T/C (Mus musculus [35]) was 152% and the T/C (Mus musculus [36]) was 41 days. It also gave a T/C (Mus musculus [37]) of 36 days, a T/C (Mus musculus [38]) of 158% and a T/C (Mus musculus [39]) of 167%. For the same compound, the “Average body weight change” value (Mus musculus [40]) was 12.31%, the T/C (Mus musculus [41]) was 7 and the “Average body weight change” value (Mus musculus [42]) was 11.27%.
